Series [1] has as its target T1, Fatty-acid amide hydrolase 1 (Homo sapiens, UniProt O00519).
T1 sequence (O00519 whole entry): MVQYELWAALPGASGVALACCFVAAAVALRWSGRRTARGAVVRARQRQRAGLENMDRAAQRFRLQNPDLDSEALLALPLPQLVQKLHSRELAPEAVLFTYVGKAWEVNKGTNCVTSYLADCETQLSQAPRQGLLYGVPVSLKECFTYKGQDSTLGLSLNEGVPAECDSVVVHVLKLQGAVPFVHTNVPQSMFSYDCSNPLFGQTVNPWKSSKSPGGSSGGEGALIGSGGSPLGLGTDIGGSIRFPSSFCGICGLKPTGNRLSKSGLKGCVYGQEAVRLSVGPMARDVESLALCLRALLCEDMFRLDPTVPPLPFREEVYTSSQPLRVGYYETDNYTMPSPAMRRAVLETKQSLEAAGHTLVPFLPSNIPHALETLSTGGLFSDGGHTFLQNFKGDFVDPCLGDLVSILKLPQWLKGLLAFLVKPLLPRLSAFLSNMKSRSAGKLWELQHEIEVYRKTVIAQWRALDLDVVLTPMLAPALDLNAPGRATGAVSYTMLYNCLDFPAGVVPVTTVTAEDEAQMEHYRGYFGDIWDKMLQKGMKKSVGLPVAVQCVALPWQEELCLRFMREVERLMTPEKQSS
In words: Inhibition of human FAAH lysate using AMCAA as substrate by fluorescence assay. The method, boiled down: (§1)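 In vitro assays, with values reported as the average of at least three duplicates.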

The target of series [2] is T2, Fatty-acid amide hydrolase 1 (Rattus norvegicus, UniProt P97612).
T2 sequence (P97612 whole entry): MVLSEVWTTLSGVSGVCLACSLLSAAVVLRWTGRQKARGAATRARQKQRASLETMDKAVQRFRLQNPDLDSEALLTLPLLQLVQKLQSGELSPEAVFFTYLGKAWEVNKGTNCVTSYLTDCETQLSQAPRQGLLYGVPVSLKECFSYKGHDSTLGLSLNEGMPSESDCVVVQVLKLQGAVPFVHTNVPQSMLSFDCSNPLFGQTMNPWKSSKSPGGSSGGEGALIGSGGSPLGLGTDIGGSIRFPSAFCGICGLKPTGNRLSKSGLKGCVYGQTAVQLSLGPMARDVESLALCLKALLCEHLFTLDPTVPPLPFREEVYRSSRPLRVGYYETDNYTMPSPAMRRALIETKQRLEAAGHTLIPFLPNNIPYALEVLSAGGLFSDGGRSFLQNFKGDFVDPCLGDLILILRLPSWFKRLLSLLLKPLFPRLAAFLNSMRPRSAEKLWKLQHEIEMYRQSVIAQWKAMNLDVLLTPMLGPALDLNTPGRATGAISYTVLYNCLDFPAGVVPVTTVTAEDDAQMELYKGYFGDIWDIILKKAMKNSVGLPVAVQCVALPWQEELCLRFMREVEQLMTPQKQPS
In words: Inhibition of rat FAAH lysate using AMCAA as substrate by fluorescence assay. The method in brief: as §1

For series [3], the target named is Voltage-gated inwardly rectifying potassium channel KCNH2 (Homo sapiens, UniProt Q12809). In words: Displacement of [35S]MK-499 from human ERG. The method in brief: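 hERG K+ channel binding assay measuring displacement of the radiolabelled channel blocker [35S]MK-499. Values are averages of at least three duplicates.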
Voltage-gated inwardly rectifying potassium channel KCNH2, sequence (Q12809 whole entry): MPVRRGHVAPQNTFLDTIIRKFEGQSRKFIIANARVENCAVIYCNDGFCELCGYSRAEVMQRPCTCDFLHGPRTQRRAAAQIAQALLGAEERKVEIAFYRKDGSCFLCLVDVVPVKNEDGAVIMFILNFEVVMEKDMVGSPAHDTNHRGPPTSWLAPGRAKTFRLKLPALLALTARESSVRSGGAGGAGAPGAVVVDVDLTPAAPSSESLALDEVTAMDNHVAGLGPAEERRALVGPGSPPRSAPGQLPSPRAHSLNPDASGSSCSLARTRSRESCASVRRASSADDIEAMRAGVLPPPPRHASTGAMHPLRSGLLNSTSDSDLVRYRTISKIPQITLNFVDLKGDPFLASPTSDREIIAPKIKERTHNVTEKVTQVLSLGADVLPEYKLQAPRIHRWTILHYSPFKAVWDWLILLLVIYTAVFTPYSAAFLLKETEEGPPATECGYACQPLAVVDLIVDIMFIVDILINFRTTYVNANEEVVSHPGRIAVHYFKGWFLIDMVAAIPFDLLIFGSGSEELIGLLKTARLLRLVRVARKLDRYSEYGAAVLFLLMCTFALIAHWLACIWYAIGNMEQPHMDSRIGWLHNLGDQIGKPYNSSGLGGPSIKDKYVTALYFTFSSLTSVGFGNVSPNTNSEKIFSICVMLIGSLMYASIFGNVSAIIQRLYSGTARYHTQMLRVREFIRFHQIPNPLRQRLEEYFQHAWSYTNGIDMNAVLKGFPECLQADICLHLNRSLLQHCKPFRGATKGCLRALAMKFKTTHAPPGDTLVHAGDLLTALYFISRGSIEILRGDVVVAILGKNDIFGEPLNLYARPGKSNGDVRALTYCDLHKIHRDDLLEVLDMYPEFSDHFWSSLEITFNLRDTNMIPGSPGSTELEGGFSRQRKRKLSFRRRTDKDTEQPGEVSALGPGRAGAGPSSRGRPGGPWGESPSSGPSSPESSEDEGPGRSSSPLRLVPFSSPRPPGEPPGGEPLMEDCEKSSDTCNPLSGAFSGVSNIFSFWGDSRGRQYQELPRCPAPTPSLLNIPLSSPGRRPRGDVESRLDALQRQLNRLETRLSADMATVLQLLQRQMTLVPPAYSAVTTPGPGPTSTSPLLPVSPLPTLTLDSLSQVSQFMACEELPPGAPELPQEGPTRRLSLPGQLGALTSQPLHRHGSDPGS
A short description of series [4]: Inhibition of human vesicular monoamine transporter. The method in brief:
as §1

Series [5] deals with Rattus norvegicus. In words: Dose normalized AUC in rat at 1 mg/kg, iv and 2 mg/kg, po. To be noted: in vivo. Format: ADME, organism-based. The method, boiled down: (§2)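 Rat PK given 1 mg/kg iv in DMSO/PEG400/H2O 20/60/20 and 2 mg/kg po in either Imwitor/Tween 1/1 or PEG400/Tween80/H2O 40/10/50. Half-life, clearance, volume of distribution, dose-normalized AUC (AUCN) and oral bioavailability were derived.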

Series [6] is described as follows: Half life in rat at 1 mg/kg, iv and 2 mg/kg, po. Format: ADME, organism-based. To be noted: in vivo. The method in brief: as §2
The nature of series [7]: Clearance in rat at 1 mg/kg, iv and 2 mg/kg, po. Format: ADME, organism-based. To be noted: in vivo. The method in brief:
as §2

Series [8] is described as follows: Volume of distribution at steady state in rat at 1 mg/kg, iv and 2 mg/kg, po. Format: ADME, organism-based. The conditions noted are these: in vivo, read-out: Vdss. The method in brief:
as §2

Series [9] can be described thus: Bioavailability in rat at 1 mg/kg, iv and 2 mg/kg, po. Format: ADME, organism-based. To be noted: in vivo. The method in brief: as §2
Series [10] is described as follows: Solubility in fasted state simulated intestinal fluid. Format: ADME.
Series [11] deals with Rattus norvegicus. In words: Analgesic activity in Sprague-Dawley rat complete Freund's adjuvant-induced inflammatory pain model assessed as reversal of mechanical allodynia at 30 mg/kg, po single dose measured after 1 hr. Format: functional. The method, boiled down:
(§3)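 Inflammatory pain induced in rats by intraplantar injection of complete Freund's adjuvant into the hind paw. Mechanical allodynia was assessed at 1 and 3 h after a single oral dose. For each rat, percent reversal = (postdose – predose)/(preinjury – predose), averaged over n = 6.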

Series [12] deals with Rattus norvegicus. In words: Analgesic activity in Sprague-Dawley rat complete Freund's adjuvant-induced inflammatory pain model assessed as reversal of mechanical allodynia at 30 mg/kg, po single dose measured after 3 hrs. Format: functional. The method, boiled down:
as §3

Series [13] is described as follows: Fraction unbound in dog plasma. Format: ADME, cell-free, Canis lupus familiaris.
The subject of series [14] is Rattus norvegicus. In words: Analgesic activity in Sprague-Dawley rat complete Freund's adjuvant-induced inflammatory pain model assessed as reversal of mechanical allodynia at 10 mg/kg, po single dose measured after 1 hr. Format: functional. The method, boiled down: as §3
The test system of series [15] is Rattus norvegicus. In words: Analgesic activity in Sprague-Dawley rat complete Freund's adjuvant-induced inflammatory pain model assessed as reversal of mechanical allodynia at 10 mg/kg, po single dose measured after 3 hrs. Format: functional. The method in brief:
as §3

For series [16], the system named is Rattus norvegicus. In words: Antiallodynic activity in Harlan rat spinal nerve ligation model of neuropathic pain assessed as reversal of allodynia at 3 mg/kg, po. Format: functional.
Series [17] concerns Rattus norvegicus. In words: Toxicity in Harlan rat assessed as motor impairment at 3 mg/kg, po by rotarod test. The conditions noted are these: in vivo. Format: organism-based. Also on record: dose 3 mg/kg, route oral. A general note: Falling from the rotarod earlier than controls is read as motor impairment.
Series [18] in a line: Fraction unbound in rat plasma. Format: ADME, cell-free.
Series [19] is described as follows: Fraction unbound in rhesus monkey plasma. Format: ADME, cell-free, Macaca mulatta.
A short description of series [20]: Fraction unbound in human plasma. Format: ADME, cell-free.
For series [21], the system named is Rattus norvegicus. In words: Analgesic activity in Sprague-Dawley rat complete Freund's adjuvant-induced inflammatory pain model assessed as reversal of mechanical allodynia at 30 mg/kg/day, po measured up to 10 days. Format: functional, organism-based. The method in brief:
(§4)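 Chronic paradigm in the CFA inflammatory pain model in rats (intraplantar complete Freund's adjuvant in the hind paw). Daily oral dosing continued for up to 10 days, with a pan CB agonist run for comparison. Allodynia was followed over the days. Plasma exposures were sampled at 3 and 24 h after dosing at 30 mg/kg.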

Series [22] in a line: Plasma concentration in Sprague-Dawley rat at 30 mg/kg/day, po measured after 3 hrs on day 1. Also on record: route oral. Format: ADME, organism-based. The method, boiled down: as §4
Series [23] can be described thus: Plasma concentration in Sprague-Dawley rat at 30 mg/kg/day, po measured after 3 hrs on day 2. Format: ADME, organism-based. Also noted: route oral. The method, boiled down:
as §4

The nature of series [24]: Plasma concentration in Sprague-Dawley rat at 30 mg/kg/day, po measured after 3 hrs on day 3. Format: ADME, organism-based. Also on record: route oral. The method in brief:
as §4

A short description of series [25]: Plasma concentration in Sprague-Dawley rat at 30 mg/kg/day, po measured after 3 hrs on day 5. Also on record: route oral. Format: ADME, organism-based. The method, boiled down: as §4
The nature of series [26]: Plasma concentration in Sprague-Dawley rat at 30 mg/kg/day, po measured after 3 hrs on day 8. Format: ADME, organism-based. Also noted: route oral. The method in brief:
as §4

A short description of series [27]: Plasma concentration in Sprague-Dawley rat at 30 mg/kg/day, po measured after 3 hrs on day 9. Also noted: route oral. Format: ADME, organism-based. The method in brief: as §4
The nature of series [28]: Plasma concentration in Sprague-Dawley rat at 30 mg/kg/day, po measured after 3 hrs on day 10. Format: ADME, organism-based. Also on record: route oral. The method, boiled down:
as §4

Series [29] in a line: Plasma concentration in Sprague-Dawley rat at 30 mg/kg/day, po measured after 24 hrs on day 2. Also noted: route oral. Format: ADME, organism-based. The method, boiled down: as §4
The nature of series [30]: Plasma concentration in Sprague-Dawley rat at 30 mg/kg/day, po measured after 24 hrs on day 3. Format: ADME, organism-based. Also on record: route oral. The method in brief: as §4
Series [31] is described as follows: Plasma concentration in Sprague-Dawley rat at 30 mg/kg/day, po measured after 24 hrs on day 5. Format: ADME, organism-based. Also on record: route oral. The method, boiled down: as §4
The nature of series [32]: Plasma concentration in Sprague-Dawley rat at 30 mg/kg/day, po measured after 24 hrs on day 8. Format: ADME, organism-based. Also noted: route oral. The method, boiled down:
as §4

Series [33] is described as follows: Plasma concentration in Sprague-Dawley rat at 30 mg/kg/day, po measured after 24 hrs on day 9. Also noted: route oral. Format: ADME, organism-based. The method, boiled down: as §4
Series [34] can be described thus: Plasma concentration in Sprague-Dawley rat at 30 mg/kg/day, po measured after 24 hrs on day 10. Also on record: route oral. Format: ADME, organism-based. The method, boiled down:
as §4

Molecules are shown by their SMILES. In brackets after ≈: the same amount, converted by molar mass. Activity calls are given as the source filed them. No cut-off for these calls is given here.

`Clc1ccc(Sc2cn(-c3cccnc3)nc2-c2ccc(-c3ncon3)cc2)cc1`: the IC50 – broadly, the concentration that gives 50% inhibition – in series [1] turned out to be 13 nM; in [2], 4.8 nM. In series [3], the affinity corresponds to a Ki of 5210 nM. In addition, a half-maximal effect in series [4] (EC50) was put at 137 nM. The AUC/dose in the series on Rattus norvegicus [5] came to 0.39 µM·kg·h/mg. In addition, the half-life – broadly, how long it takes for the measured level to halve – in series [6] is 2.57 h. Moreover, the clearance in series [7] is 34 mL/min/kg. Also, the Vd in series [8] was 7.8 L/kg. Besides, in [9], the bioavailability came to 35%. For the same compound, in series [10], the concentration in solution (solubility) was 27 µg/mL (≈ 62.5 µM). The Activity in the series with Rattus norvegicus [11] was 49%; in the series with Rattus norvegicus [12] it was 62%.
As to `Clc1ccc(Sc2cn(-c3ccccc3)nc2-c2ccc3c(c2)OCCO3)cc1`, the IC50 in [1] came out at 27 nM; in series [2] it was 8 nM. For the same compound, the Ki (commonly the dissociation constant of the complex between target and ligand, obtained from inhibition or displacement) in [3] was over 30000 nM.
Regarding `CC(C)(O)c1ccc(-c2nc(-c3ccc(F)cc3)oc2Sc2ccc(Cl)cn2)cn1`, the concentration for half-maximal inhibition (IC50) in [1] and in [2] was 11 nM in each case. This compound also returned an inhibition constant (Ki) in series [3] of 1250 nM. Also, in series [4], the EC50 (commonly the midpoint of the concentration-response curve) was over 20000 nM. This compound also came in with an AUC/dose in the series with Rattus norvegicus [5] of 2.2 µM·kg·h/mg. The compound further showed a half-life in series [6] of 4.3 h. In series [7], this compound gave a clearance of 20 mL/min/kg. Also, in [8], the Vd is 6.2 L/kg. The free fraction (fraction unbound) (usually the share of the substance not bound to proteins or other matrix) in [13] was found to be 0.012; in series [18], 0.029; in series [19], 0.008; in series [20] it was 0.016. The bioavailability in series [9] came to 120%. Besides, the Activity with Rattus norvegicus [11] is reported as 70%; with Rattus norvegicus [14] it was 49%; in the series on Rattus norvegicus [12] it was 71%; with Rattus norvegicus [15], 51%; with Rattus norvegicus [17], “Non-toxic”. The inhibition in vivo (commonly the drop in the measured response relative to a control, in per cent) at 3 mg/kg in the series with Rattus norvegicus [16] turned out to be 50%. In the series on Rattus norvegicus [21], the outcome was Active. In addition, the concentration at 3 h in [22] worked out at 5.4 µM; in [23] it was 8 µM; in series [24], 11.9 µM; in series [25] it was 13.2 µM; in series [26], 12.2 µM; in [27] it was 13.7 µM. The concentration at 3 h in [28] was 14.2 µM. Further, the concentration at 24 h amounted to 2.1 µM in [29]; 4.1 µM in series [30]; 6.5 µM in series [31]; 7.3 µM in [32]; 8.3 µM in series [33]; 7.9 µM in series [34].
Consider `Clc1ccc(Sc2c[nH]nc2-c2ccc3c(c2)OCCO3)cc1`, for which the IC50 in series [1] was 119 nM; in series [2], 125 nM. In series [3], this compound showed a Ki of 1540 nM.
As for `CS(=O)(=O)c1ccc(-c2nc(-c3ccccc3)oc2Sc2ccc(Cl)cc2)cc1`, the IC50 in [1] turned out to be 13 nM; in series [2], 6 nM. In addition, affinity in series [3] was put at a Ki of 28500 nM.

The values are drawn from ChEMBL document CHEMBL3286267, “Discovery of MK-4409, a Novel Oxazole FAAH Inhibitor for the Treatment of Inflammatory and Neuropathic Pain” (ACS Med Chem Lett, 2014).
